In ChEMBL document CHEMBL4152256, “Structure-activity relationship of new antimalarial 1-aryl-3-susbtituted propanol derivatives: Synthesis, preliminary toxicity profiling, parasite life cycle stage studies, target exploration, and targeted delivery” (Eur J Med Chem, 2018):
pIC50: −log10 of the molar value.

Experiments:
[1] = Genotoxicity in Salmonella typhimurium TA1535 harboring pSK1002 assessed as umu gene induction at 0.016 mg/ml in absence of Sprague-Dawley rat liver S9 fraction after by SOS/umu assay relative to control; format: toxicity, organism-based; details: salmonella enterica subsp. enterica serovar typhimurium, read-out: FC
[2] = Genotoxicity in Salmonella typhimurium TA1535 harboring pSK1002 assessed as survival at 0.008 mg/ml in presence of Sprague-Dawley rat liver S9 fraction after by SOS/umu assay relative to control; format: toxicity, organism-based; details: salmonella enterica subsp. enterica serovar typhimurium, read-out: Survival
[3] = Genotoxicity in Salmonella typhimurium TA1535 harboring pSK1002 assessed as survival at 0.031 mg/ml in presence of Sprague-Dawley rat liver S9 fraction after by SOS/umu assay relative to control; format: toxicity, organism-based; details: salmonella enterica subsp. enterica serovar typhimurium, read-out: Survival
[4] = Genotoxicity in Salmonella typhimurium TA1535 harboring pSK1002 assessed as umu gene induction at 0.002 mg/ml in presence of Sprague-Dawley rat liver S9 fraction after by SOS/umu assay relative to control; format: toxicity, organism-based; details: salmonella enterica subsp. enterica serovar typhimurium, read-out: FC
[5] = Genotoxicity in Salmonella typhimurium TA1535 harboring pSK1002 assessed as umu gene induction at 0.008 mg/ml in presence of Sprague-Dawley rat liver S9 fraction after by SOS/umu assay relative to control; format: toxicity, organism-based; details: salmonella enterica subsp. enterica serovar typhimurium, read-out: FC
[6] = Genotoxicity in Salmonella typhimurium TA1535 harboring pSK1002 assessed as umu gene induction at 0.001 mg/ml in presence of Sprague-Dawley rat liver S9 fraction after by SOS/umu assay relative to control; format: toxicity, organism-based; details: salmonella enterica subsp. enterica serovar typhimurium, read-out: FC
[7] = Genotoxicity in Salmonella typhimurium TA1535 harboring pSK1002 assessed as umu gene induction at 0.016 mg/ml in presence of Sprague-Dawley rat liver S9 fraction after by SOS/umu assay relative to control; format: toxicity, organism-based; details: salmonella enterica subsp. enterica serovar typhimurium, read-out: FC
[8] = Genotoxicity in Salmonella typhimurium TA1535 harboring pSK1002 assessed as survival at 0.002 mg/ml in absence of Sprague-Dawley rat liver S9 fraction after by SOS/umu assay relative to control; format: toxicity, organism-based; details: salmonella enterica subsp. enterica serovar typhimurium, read-out: Survival
[9] = Genotoxicity in Salmonella typhimurium TA1535 harboring pSK1002 assessed as umu gene induction at 0.031 mg/ml in presence of Sprague-Dawley rat liver S9 fraction after by SOS/umu assay relative to control; format: toxicity, organism-based; details: salmonella enterica subsp. enterica serovar typhimurium, read-out: FC
[10] = Genotoxicity in Salmonella typhimurium TA1535 harboring pSK1002 assessed as survival at 0.125 mg/ml in absence of Sprague-Dawley rat liver S9 fraction after by SOS/umu assay relative to control; format: toxicity, organism-based; details: salmonella enterica subsp. enterica serovar typhimurium, read-out: Survival
[11] = Genotoxicity in Salmonella typhimurium TA1535 harboring pSK1002 assessed as survival at 0.016 mg/ml in absence of Sprague-Dawley rat liver S9 fraction after by SOS/umu assay relative to control; format: toxicity, organism-based; details: salmonella enterica subsp. enterica serovar typhimurium, read-out: Survival
[12] = Genotoxicity in Salmonella typhimurium TA1535 harboring pSK1002 assessed as umu gene induction at 0.063 mg/ml in absence of Sprague-Dawley rat liver S9 fraction after by SOS/umu assay relative to control; format: toxicity, organism-based; details: salmonella enterica subsp. enterica serovar typhimurium, read-out: FC
[13] = Genotoxicity in Salmonella typhimurium TA1535 harboring pSK1002 assessed as survival at 0.004 mg/ml in presence of Sprague-Dawley rat liver S9 fraction after by SOS/umu assay relative to control; format: toxicity, organism-based; details: salmonella enterica subsp. enterica serovar typhimurium, read-out: Survival
[14] = Genotoxicity in Salmonella typhimurium TA1535 harboring pSK1002 assessed as survival at 0.008 mg/ml in absence of Sprague-Dawley rat liver S9 fraction after by SOS/umu assay relative to control; format: toxicity, organism-based; details: salmonella enterica subsp. enterica serovar typhimurium, read-out: Survival
[15] = Genotoxicity in Salmonella typhimurium TA1535 harboring pSK1002 assessed as survival at 0.125 mg/ml in presence of Sprague-Dawley rat liver S9 fraction after by SOS/umu assay relative to control; format: toxicity, organism-based; details: salmonella enterica subsp. enterica serovar typhimurium, read-out: Survival
[16] = Genotoxicity in Salmonella typhimurium TA1535 harboring pSK1002 assessed as umu gene induction at 0.004 mg/ml in absence of Sprague-Dawley rat liver S9 fraction after by SOS/umu assay relative to control; format: toxicity, organism-based; details: salmonella enterica subsp. enterica serovar typhimurium, read-out: FC
[17] = Genotoxicity in Salmonella typhimurium TA1535 harboring pSK1002 assessed as umu gene induction at 0.002 mg/ml in absence of Sprague-Dawley rat liver S9 fraction after by SOS/umu assay relative to control; format: toxicity, organism-based; details: salmonella enterica subsp. enterica serovar typhimurium, read-out: FC
[18] = Genotoxicity in Salmonella typhimurium TA1535 harboring pSK1002 assessed as survival at 0.016 mg/ml in presence of Sprague-Dawley rat liver S9 fraction after by SOS/umu assay relative to control; format: toxicity, organism-based; details: salmonella enterica subsp. enterica serovar typhimurium, read-out: Survival
[19] = Genotoxicity in Salmonella typhimurium TA1535 harboring pSK1002 assessed as survival at 0.063 mg/ml in presence of Sprague-Dawley rat liver S9 fraction after by SOS/umu assay relative to control; format: toxicity, organism-based; details: salmonella enterica subsp. enterica serovar typhimurium, read-out: Survival
[20] = Genotoxicity in Salmonella typhimurium TA1535 harboring pSK1002 assessed as survival at 0.001 mg/ml in absence of Sprague-Dawley rat liver S9 fraction after by SOS/umu assay relative to control; format: toxicity, organism-based; details: salmonella enterica subsp. enterica serovar typhimurium, read-out: Survival
[21] = Genotoxicity in Salmonella typhimurium TA1535 harboring pSK1002 assessed as umu gene induction at 0.004 mg/ml in presence of Sprague-Dawley rat liver S9 fraction after by SOS/umu assay relative to control; format: toxicity, organism-based; details: salmonella enterica subsp. enterica serovar typhimurium, read-out: FC
Plasmodium falciparum [22] = assay: Antiplasmodial activity against chloroquine-sensitive Plasmodium falciparum 3D7 by [3H]-hypoxanthine incorporation assay; format: functional, organism-based
Summary of the method: (§1)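 Blood-stage P. falciparum 3D7 and FCR-3 were tested by a modified [3H]-hypoxanthine incorporation assay. Chloroquine was the reference in all runs.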

[23] = Genotoxicity in Salmonella typhimurium TA1535 harboring pSK1002 assessed as survival at 0.001 mg/ml in presence of Sprague-Dawley rat liver S9 fraction after by SOS/umu assay relative to control; format: toxicity, organism-based; details: salmonella enterica subsp. enterica serovar typhimurium, read-out: Survival
[24] = Genotoxicity in Salmonella typhimurium TA1535 harboring pSK1002 assessed as survival at 0.004 mg/ml in absence of Sprague-Dawley rat liver S9 fraction after by SOS/umu assay relative to control; format: toxicity, organism-based; details: salmonella enterica subsp. enterica serovar typhimurium, read-out: Survival
[25] = Genotoxicity in Salmonella typhimurium TA1535 harboring pSK1002 assessed as umu gene induction at 0.001 mg/ml in absence of Sprague-Dawley rat liver S9 fraction after by SOS/umu assay relative to control; format: toxicity, organism-based; details: salmonella enterica subsp. enterica serovar typhimurium, read-out: FC
[26] = Genotoxicity in Salmonella typhimurium TA1535 harboring pSK1002 assessed as survival at 0.002 mg/ml in presence of Sprague-Dawley rat liver S9 fraction after by SOS/umu assay relative to control; format: toxicity, organism-based; details: salmonella enterica subsp. enterica serovar typhimurium, read-out: Survival
Plasmodium falciparum [27] = assay: Antiplasmodial activity against multidrug-resistant Plasmodium falciparum FCR-3 by [3H]-hypoxanthine incorporation assay; format: functional, organism-based, FCR-3/Gambia; details: Plasmodium falciparum, FCR-3/Gambia; summary of the method: as §1
[28] = Genotoxicity in Salmonella typhimurium TA1535 harboring pSK1002 assessed as umu gene induction at 0.063 mg/ml in presence of Sprague-Dawley rat liver S9 fraction after by SOS/umu assay relative to control; format: toxicity, organism-based; details: salmonella enterica subsp. enterica serovar typhimurium, read-out: FC
[29] = Genotoxicity in Salmonella typhimurium TA1535 harboring pSK1002 assessed as umu gene induction at 0.008 mg/ml in absence of Sprague-Dawley rat liver S9 fraction after by SOS/umu assay relative to control; format: toxicity, organism-based; details: salmonella enterica subsp. enterica serovar typhimurium, read-out: FC
[30] = Genotoxicity in Salmonella typhimurium TA1535 harboring pSK1002 assessed as umu gene induction at 0.125 mg/ml in absence of Sprague-Dawley rat liver S9 fraction after by SOS/umu assay relative to control; format: toxicity, organism-based; details: salmonella enterica subsp. enterica serovar typhimurium, read-out: FC

SMILES | fold induction at 0.016 mg/ml [1] | viability at 0.008 mg/ml [2] [%] | fold induction at 0.002 mg/ml [4] | fold induction at 0.008 mg/ml [5] | fold induction at 0.001 mg/ml [6] | fold induction at 0.016 mg/ml [7] | viability at 0.002 mg/ml [8] [%] | viability at 0.016 mg/ml [11] [%] | fold induction at 0.063 mg/ml [12] | viability at 0.004 mg/ml [13] [%] | viability at 0.008 mg/ml [14] [%] | fold induction at 0.004 mg/ml [16] | fold induction at 0.002 mg/ml [17] | viability at 0.016 mg/ml [18] [%] | viability at 0.063 mg/ml [19] [%] | viability at 0.001 mg/ml [20] [%] | fold induction at 0.004 mg/ml [21] | viability at 0.001 mg/ml [23] [%] | viability at 0.004 mg/ml [24] [%] | fold induction at 0.001 mg/ml [25] | also measured
N#Cc1ccc(C(O)CCN2CC=C(c3ccc(F)cc3)CC2)cc1 (configuration not stated) | 1.1 | 108 | 1.1 | 1 | 1.1 | 0.9 | 103 | 85.1 | 1.2 | 122 | 89.4 | 0.9 | 0.9 | 126 | 101 | 109 | 0.8 | 104 | 94.7 | 0.9 | viability at 0.031 mg/ml [3]: 130%; fold induction at 0.031 mg/ml [9]: 0.8; viability at 0.125 mg/ml [10]: 87.9%; viability at 0.125 mg/ml [15]: 108%; pIC50 (Plasmodium falciparum [22]; Plasmodium falciparum, 3D7): 5.07; viability at 0.002 mg/ml [26]: 97.8%; pIC50 (Plasmodium falciparum [27]): 5.88; fold induction at 0.063 mg/ml [28]: 1.1; fold induction at 0.008 mg/ml [29]: 1.1; fold induction at 0.125 mg/ml [30]: 1.1
OC(CCN1CCN(c2ccccc2C(F)(F)F)CC1)c1ccc(F)c2ccccc12 (stereo in doubt; 55) | 0.6 | 121 | 0.5 | 0.2 | 0.3 | 1.1 | 51.4 | 94.7 | 0.2 | 108 | 68.7 | 1.1 | 0.8 | 73.9 | 90.8 | 43.3 | 0.5 | 106 | 52.1 | 0.7 | viability at 0.031 mg/ml [3]: 101%; fold induction at 0.031 mg/ml [9]: 0.7; viability at 0.125 mg/ml [10]: 167%; viability at 0.125 mg/ml [15]: 100%; pIC50 (Plasmodium falciparum [22]): 6.80; viability at 0.002 mg/ml [26]: 120%; pIC50 (Plasmodium falciparum [27]): 6.82; fold induction at 0.063 mg/ml [28]: 0.8; fold induction at 0.008 mg/ml [29]: 0.9; fold induction at 0.125 mg/ml [30]: 0.3
N#Cc1ccc(N2CCC(NCCC(O)c3ccc(F)c4ccccc34)CC2)c(Cl)c1 (configuration not stated) | 0.6 | 35.1 | 0.8 | 1.1 | 0.9 | 0.6 | 117 | 36.8 | 0.3 | 169 | 33.7 | 1 | 1 | 38.5 | 82.8 | 130 | 0.5 | 154 | 32.2 | 1 | viability at 0.125 mg/ml [10]: 79.8%; viability at 0.125 mg/ml [15]: 134%; pIC50 (Plasmodium falciparum [22]; Plasmodium falciparum, 3D7): 6.82; viability at 0.002 mg/ml [26]: 148%; pIC50 (Plasmodium falciparum [27]): 7.05; fold induction at 0.063 mg/ml [28]: 0.2; fold induction at 0.008 mg/ml [29]: 0.8; fold induction at 0.125 mg/ml [30]: 0.1
OC(CCN1CCN(C(c2ccccc2)c2ccccc2)CC1)c1ccc(F)c2ccccc12 (configuration not stated) | 1.4 | 143 | 0.8 | 0.4 | 0.9 | 0.7 | 77.8 | 86.3 | 0.8 | 111 | 80.6 | 1.3 | 0.8 | 99.6 | 91.9 | 81 | 0.8 | 108 | 69 | 0.6 | viability at 0.031 mg/ml [3]: 95.2%; fold induction at 0.031 mg/ml [9]: 1.2; pIC50 (Plasmodium falciparum [22]; Plasmodium falciparum, 3D7): 6.21; viability at 0.002 mg/ml [26]: 114%; pIC50 (Plasmodium falciparum [27]): 6.48; fold induction at 0.063 mg/ml [28]: 1.5; fold induction at 0.008 mg/ml [29]: 1.4
N#Cc1ccc(N2CCC(NCCC(O)c3ccc(F)c4ccccc34)CC2)c(Br)c1 (configuration not stated) | 2.1 | 87.4 | 0.8 | 1 | 0.9 | 1.9 | 106 | 18.6 | 0.6 | 97.5 | 18.9 | 1.4 | 1.4 | 80.2 | 46.3 | 104 | 0.9 | 87.2 | 107 | 1.3 | viability at 0.031 mg/ml [3]: 35.3%; fold induction at 0.031 mg/ml [9]: 1.2; pIC50 (Plasmodium falciparum [22]; Plasmodium falciparum, 3D7): 6.66; viability at 0.002 mg/ml [26]: 65.3%; pIC50 (Plasmodium falciparum [27]): 7.15; fold induction at 0.063 mg/ml [28]: 0.6; fold induction at 0.008 mg/ml [29]: 2.2
